The nature of assay [1]: thallium flux activation in parental CHO cells, counter-screen for KCNQ1 potentiator project (AID 493006;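 active = duplicate-averaged activation above buffer control mean plus 5 SD of those controls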). The settings on record: parental CHO-K1 cells, FluxOR thallium flux, at 10 µM; active compounds read high. The gist of the method: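 Test system: parental CHO-K1 cells, FluxOR dye-loaded / Probe or stimulus: potassium plus thallium depolarizing stimulus, 5x stock 12.5 mM K2SO4, Tl2SO4 / Timing: overnight 37 °C plating, 90 min dye, 20 min dark compound / Measured by: kinetic thallium-flux fluorescence / Read-out: max-minus-min fluorescence over baseline, percent of buffer-to-R-L3 span / Benchmarks: buffer and R-L3 controls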
(Counterscreens check selectivity or assay interference.)

Assay [2] has as its target Potassium voltage-gated channel subfamily KQT member 1 (Homo sapiens) (UniProt P51787). Description: KCNQ1 potassium channel potentiators, confirmation, FluxOR thallium flux, CHO cells, duplicates (AID 493007;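 active = potentiation averaged over duplicate wells exceeding buffer-only control mean by more than 3 SD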;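 as to outcome: cells depolarized by a potassium plus thallium sulfate stimulus after compound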;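 as to potentiation: 0% = buffer-only wells and 100% = R-L3 activator control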). The conditions noted are these: KCNQ1 cell line, FluxOR thallium flux fluorescence, at 10 µM; active compounds read high, % of reference activator effect, buffer zero. The gist of the method: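 Assay system: CHO cells carrying KCNQ1 | Controls: Buffer and R-L3 controls | Schedule: FluxOR dye loading 90 min, compound exposure 20 min, room temperature | Read-out: Baseline-normalized fluorescence change, percent of buffer-to-R-L3 range | Replicates: Each compound tested in duplicate | Technique: Kinetic thallium influx fluorescence with FluxOR dye, 10 s baseline, 110 s post-stimulus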

Assay [3] concerns the target Potassium voltage-gated channel subfamily KQT member 2 (Rattus norvegicus) (UniProt O88943). Description: rat KCNQ2 channel potentiation, selectivity assay for KCNQ1 potentiator project, KCNQ2-CHO-K1 cells (AID 493009).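 Also: assay conditions were tuned for KCNQ1 rather than KCNQ2 modulators; signal is max minus min fluorescence divided by baseline after thallium stimulus.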 The conditions noted are these: FluxOR thallium flux fluorescence, at 10 µM; active compounds read high, scaled: buffer 0, activator control 100.
In assay [4] the target is Potassium voltage-gated channel subfamily KQT member 1 (Homo sapiens) (UniProt P51787). Description: KCNQ1 channel current potentiators, confirmation, orthogonal assay for KCNQ1 potentiator project, IonWorks patch clamp, KCNQ1-CHO cells (AID 493184;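 active = current rise at least 3 SD above the untreated control mean in each of two repeat wells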;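 as to current potentiation: percent change of the same well's current before compound addition so 0% = no change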). The conditions noted are these: automated patch clamp current, at 10 µM; active compounds read high. The gist of the method: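 Material: KCNQ1-expressing CHO cells; doses: 10 µM final, single point; probe or stimulus: voltage step from -90 mV holding to +40 mV, 2,000 ms; signal: automated voltage clamp, amphotericin B perforated patch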
Chain of Potassium voltage-gated channel subfamily KQT member 1 (Homo sapiens) (P51787 whole entry, looked up): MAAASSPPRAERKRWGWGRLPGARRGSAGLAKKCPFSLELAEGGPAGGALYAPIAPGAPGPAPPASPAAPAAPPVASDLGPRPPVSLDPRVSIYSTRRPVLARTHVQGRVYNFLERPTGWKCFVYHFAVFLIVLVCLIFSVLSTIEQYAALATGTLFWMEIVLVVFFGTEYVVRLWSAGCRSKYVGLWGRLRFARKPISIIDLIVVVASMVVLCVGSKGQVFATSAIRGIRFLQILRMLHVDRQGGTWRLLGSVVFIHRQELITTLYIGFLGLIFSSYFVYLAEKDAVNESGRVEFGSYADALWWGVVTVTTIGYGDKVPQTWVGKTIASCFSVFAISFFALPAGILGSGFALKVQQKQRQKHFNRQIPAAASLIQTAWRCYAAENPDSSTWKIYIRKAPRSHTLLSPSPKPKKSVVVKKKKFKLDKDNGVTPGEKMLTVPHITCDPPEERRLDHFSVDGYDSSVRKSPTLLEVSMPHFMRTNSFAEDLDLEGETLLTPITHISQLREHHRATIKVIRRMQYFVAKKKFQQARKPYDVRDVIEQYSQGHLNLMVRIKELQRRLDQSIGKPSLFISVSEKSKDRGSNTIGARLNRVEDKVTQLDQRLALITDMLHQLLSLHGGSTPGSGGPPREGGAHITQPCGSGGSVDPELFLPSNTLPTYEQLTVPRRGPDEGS
For orientation: Patch clamp records ionic current or voltage across a cell membrane.

The target in assay [5] is Potassium voltage-gated channel subfamily E member 1 (Homo sapiens) + Potassium voltage-gated channel subfamily KQT member 1 (Homo sapiens) (UniProt P15382+P51787). Kind of assay: KCNQ1/KCNE1 complex potentiators, confirmation, selectivity assay for KCNQ1 potentiator project, thallium flux, CHO-K1 KCNQ1/E1 cells (AID 493186;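 active = mean duplicate activation above the buffer control mean plus 5 SD of those controls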). The conditions noted are these: FluxOR thallium flux, at 10 µM; active compounds read high. The gist of the method: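 Test system: CHO-K1 cells with KCNQ1/E1. Times: 90-min dye loading then 20-min compound exposure, both at room temperature. Measured by: kinetic FluxOR thallium-flux fluorescence, 10 s baseline plus 110 s after stimulus. Repeats: duplicate wells per compound.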
Chain of Potassium voltage-gated channel subfamily E member 1 (Homo sapiens) + Potassium voltage-gated channel subfamily KQT member 1 (Homo sapiens) (P51787 whole entry, looked up): as the sequence (P51787 whole entry, looked up) above

The source made the active and inactive calls.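 The calls were made as follows, unless noted: active = mean duplicate potentiation above the buffer control mean plus 5 SD of buffer wells; inactive = the rest.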

Chain of Potassium voltage-gated channel subfamily KQT member 2 (Rattus norvegicus) (O88943 whole entry, looked up): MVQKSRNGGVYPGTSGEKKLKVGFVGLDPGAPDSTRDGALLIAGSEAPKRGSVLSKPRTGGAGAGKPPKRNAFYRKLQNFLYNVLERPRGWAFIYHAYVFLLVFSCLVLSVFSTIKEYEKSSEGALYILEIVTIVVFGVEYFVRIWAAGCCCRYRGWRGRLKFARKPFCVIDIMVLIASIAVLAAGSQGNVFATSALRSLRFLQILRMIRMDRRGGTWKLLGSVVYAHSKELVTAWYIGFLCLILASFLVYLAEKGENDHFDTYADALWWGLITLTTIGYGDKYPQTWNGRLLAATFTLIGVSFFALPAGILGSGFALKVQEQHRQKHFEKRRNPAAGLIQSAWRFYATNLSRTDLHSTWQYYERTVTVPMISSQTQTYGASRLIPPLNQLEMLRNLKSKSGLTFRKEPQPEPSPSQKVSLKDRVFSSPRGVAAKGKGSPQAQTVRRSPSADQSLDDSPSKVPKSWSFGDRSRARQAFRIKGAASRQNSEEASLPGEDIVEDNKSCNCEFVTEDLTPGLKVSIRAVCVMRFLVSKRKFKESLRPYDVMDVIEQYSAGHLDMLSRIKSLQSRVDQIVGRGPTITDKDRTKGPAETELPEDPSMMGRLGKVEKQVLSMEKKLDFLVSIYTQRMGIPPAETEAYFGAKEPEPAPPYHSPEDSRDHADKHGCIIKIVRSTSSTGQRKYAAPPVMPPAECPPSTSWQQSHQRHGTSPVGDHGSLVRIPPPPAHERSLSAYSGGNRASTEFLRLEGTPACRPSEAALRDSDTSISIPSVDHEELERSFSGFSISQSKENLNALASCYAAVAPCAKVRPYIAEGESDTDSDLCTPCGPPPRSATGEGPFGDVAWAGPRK

Consider `CC(C1CC2CCC1C2)n1c(-c2ccco2)n[nH]c1=S` (stereo not given), for which the outcome in assay [1], in assay [2], in assay [3], in assay [4] and in assay [5] was inactive.
Consider `Cc1ccc(C)c(NC(=S)c2nc3ccccc3s2)c1`, for which the outcome in assay [1], in assay [4] and in assay [5] was inactive. Moreover, the results for the potentiation in assay [2] and in assay [3] were 104% (active) and 143% (active), respectively.
Turning to `Cc1cccc(C(=O)O/N=C(\N)c2cccc([N+](=O)[O-])c2)c1`, the outcome in assay [1], in assay [2], in assay [3], in assay [4] and in assay [5] was inactive.
Turning to `Oc1c(N=NC(=S)Nc2ccccc2F)c2ccccc2n1Cc1ccc(Cl)cc1`, the outcome in assay [1], in assay [2], in assay [3], in assay [4] and in assay [5] was inactive.
For `Cc1ccc(-c2ccc(/C=C3\C(=O)ON=C3c3ccccc3)o2)c([N+](=O)[O-])c1`, the result in assay [1], in assay [3], in assay [4] and in assay [5] was inactive. In addition, in assay [2], the potentiation is 29% (active).
Regarding `O=C(Nc1cccnc1)NC1CCCCC1`, the outcome in assay [1], in assay [2], in assay [3], in assay [4] and in assay [5] was inactive.
As for `COc1ccc(Cl)cc1C(=O)NNC(=S)NC(=O)c1cc(-c2ccccc2)nc2ccccc12`, the result in assay [1], in assay [2], in assay [3], in assay [4] and in assay [5] was inactive.
As for `O=C(NC(=S)Nc1ccccc1N1CCOCC1)c1ccc(-c2cc(Cl)ccc2Cl)o1`, the outcome in assay [1], in assay [2], in assay [3], in assay [4] and in assay [5] was inactive.
With `S=c1[nH]c(-c2cccs2)cn1-c1ccccc1`, the outcome in assay [1], in assay [4] and in assay [5] was inactive. Further, the results for the potentiation in assay [2] and in assay [3] were 26% (active) and 151% (active), respectively.
For `CC(c1nccs1)N(C)C(=O)CCc1nnc(Cc2c[nH]c3ccccc23)o1` (stereo not given), the result in assay [1], in assay [2], in assay [3], in assay [4] and in assay [5] was inactive.
Regarding `Cc1ccc(-n2c(C)cc(/C=N/NC(=O)c3ccncc3)c2C)c(C)c1`, the result in assay [1], in assay [2], in assay [3], in assay [4] and in assay [5] was inactive.
`Cc1ccc(NC(=S)c2nc3ccccc3s2)cc1`: the result in assay [1], in assay [3], in assay [4] and in assay [5] was inactive. The potentiation in assay [2] is 32% (active).
With `CSc1ncc(C(=O)Nc2ccccc2Cl)c(C)n1`, the result in assay [1], in assay [2], in assay [3], in assay [4] and in assay [5] was inactive.
For the compound `CN(CC(=O)NCc1ccccc1Cl)CC(=O)Nc1cccc(F)c1`, the outcome in assay [1], in assay [2], in assay [3], in assay [4] and in assay [5] was inactive.
`COc1ccccc1OCCCc1c(C)n[nH]c1C`: the result in assay [1], in assay [2], in assay [3], in assay [4] and in assay [5] was inactive.
With `COc1ccc(C2SCC(=O)N2c2nc3ccccc3s2)cc1` (stereo not given), the outcome in assay [1], in assay [2], in assay [3] and in assay [5] was inactive. Also, the current potentiation in assay [4] was 26.4% (active).
With `Cc1ccc2[nH]c(=O)c(CN(CCCN(C)C)C(=S)NCCc3ccccc3)cc2c1`, the outcome in assay [1], in assay [2], in assay [3], in assay [4] and in assay [5] was inactive.
As to `Cc1ccc(C(=O)C2=C(O)C(=O)N(CCCN3CCOCC3)C23C(=O)N(C)c2ccccc23)o1` (stereo not given), the result in assay [1], in assay [2], in assay [3], in assay [4] and in assay [5] was inactive.
`COc1ccc(Cn2c(=O)c3[nH]cnc3n(-c3ccccc3C)c2=O)cc1`: the result in assay [1], in assay [2], in assay [3], in assay [4] and in assay [5] was inactive.
On to `CCOC(=O)N/C(N)=N/c1nc2ccccc2s1`, for which the outcome in assay [1], in assay [2], in assay [3], in assay [4] and in assay [5] was inactive.
As to `Cn1c(O)c(N=NC(=S)Nc2ccccc2F)c2cc(S(=O)(=O)N3CCOCC3)ccc21`, the result in assay [1], in assay [2], in assay [3], in assay [4] and in assay [5] was inactive.
With `COc1ccccc1N1CCN(C(=O)C2CCN(C(=O)c3cccc(Cl)c3)CC2)CC1`, the result in assay [1], in assay [2], in assay [3], in assay [4] and in assay [5] was inactive.
Turning to `CCCOC(=O)C1=C(C)NC2=C(C(=O)CCC2)C1c1ccc(N(C)C)cc1` (stereo not given), the result in assay [1], in assay [2], in assay [3], in assay [4] and in assay [5] was inactive.
Consider `N/C(=N\OC(=O)c1cccc2ccccc12)c1ccc(Br)cc1`, for which the result in assay [1], in assay [2], in assay [3], in assay [4] and in assay [5] was inactive.
With `Cc1ccc(CCNC(=O)C2CC(c3cccc(F)c3)=NO2)cc1` (stereo not given), the outcome in assay [1], in assay [2], in assay [3], in assay [4] and in assay [5] was inactive.
`CCOC(=O)c1c(N)sc(C(C)=O)c1C`: the outcome in assay [1], in assay [2], in assay [3], in assay [4] and in assay [5] was inactive.
Regarding `Cc1ccc(C)c(Cn2c(O)c(N=NC(=S)Nc3ccccc3F)c3ccccc32)c1`, the outcome in assay [1], in assay [2], in assay [3], in assay [4] and in assay [5] was inactive.
Regarding `Cc1ccc(-n2ncc(C(=O)Nc3cc(Cl)cc(Cl)c3)c2C2CCNCC2)cc1C`, the outcome in assay [1], in assay [2], in assay [3], in assay [4] and in assay [5] was inactive.
With `S=c1[nH]nc(-c2ccc(Br)o2)n1Cc1ccccc1`, the result in assay [1], in assay [2], in assay [3], in assay [4] and in assay [5] was inactive.
In the case of `Cc1ccc(O)c(NC(=S)NC(=O)Cc2ccc(Cl)cc2)c1`, the outcome in assay [1], in assay [4] and in assay [5] was inactive. For the same compound, the potentiation is 38% (active) in assay [2] and 154% (active) in assay [3].
